The source made the active and inactive calls. No cut-off for these calls is given here.
Tests used:
[1] = Growth inhibition of human […] cells; assay type: cell-based
Procedure, shortened: (§1)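 SRB assay: cells at 5 × 10^4 cells/mL were exposed to a concentration series for 3 days, fixed with 10% TCA and stained with sulforhodamine B. Survival was expressed as % of solvent-treated control and IC50 taken by nonlinear regression of % survival versus concentration. Media held 10% heat-inactivated FBS plus antibiotics: RPMI (HCT-15, HCT 116, HT-29), RPMI with 25 mM HEPES (SW480, SW620), DMEM (MRC-5, Hs68). Cultures were kept at 37 C, 5% CO2.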

HCT-15 [2] = assay: Cell cycle arrest in human HCT15 cells assessed as accumulation at sub-G1 phase at 5 uM after 24 hrs using propidium-iodide staining by flow-cytometry (reference value: 6.5 %); assay type: functional
HCT-116 = assay: Growth inhibition of human HCT116 cells; assay type: functional, cell-based; procedure, shortened: as §1
HCT-15 [3] = assay: Cell cycle arrest in human HCT15 cells assessed as accumulation at G0/G1 phase at 10 uM after 24 hrs using propidium-iodide staining by flow-cytometry (reference value: 37.0 %); assay type: functional
HCT-15 [4] = assay: Cell cycle arrest in human HCT15 cells assessed as accumulation at S phase at 20 uM after 12 hrs using propidium-iodide staining by flow-cytometry (reference value: 34.7 %); assay type: functional
HCT-15 [5] = assay: Cytotoxicity against human HCT15 cells assessed as dead cells up to 20 uM after 12 to 24 hrs by phase contrast microscopy; assay type: functional, cell-based
Procedure, shortened: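 HCT-15 cells treated with 0–20 μM for 12 and 24 h, vehicle-treated controls; morphology examined and photographed under phase-contrast microscope.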

HCT-15 [6] = assay: Induction of apoptosis in human HCT15 cells assessed as increase in caspase-3 expression after 12 to 24 hrs by Western blot analysis; assay type: functional, cell-based
Procedure, shortened: (§2)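 HCT-15 cells in RPMI/10% FBS exposed to test compound at various concentrations; lysates quantified by BCA, 30–50 μg protein run on 10% SDS-PAGE, transferred to PVDF, blocked 1 h in 5% milk/PBST, primary antibodies overnight at 4 °C, HRP anti-mouse IgG 1:1500 for 3 h at room temperature, ECL detection.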

HCT-15 [7] = assay: Cell cycle arrest in human HCT15 cells assessed as accumulation at S phase at 10 uM after 12 hrs using propidium-iodide staining by flow-cytometry (reference value: 34.7 %); assay type: functional
HCT-15 [8] = assay: Cell cycle arrest at G0/G1 phase in human HCT15 cells assessed as decrease in CDK4 expression at 5 to 20 uM after 12 to 24 hrs by Western blot analysis; assay type: functional, cell-based; procedure, shortened: as §2
HCT-15 [9] = assay: Cell cycle arrest at M phase in human HCT15 cells assessed as suppression of CDC2 Tyr-15 phosphorylation at 5 to 20 uM after 12 to 24 hrs by Western blot analysis; assay type: functional, cell-based; procedure, shortened: as §2
SW480 = assay: Growth inhibition of human SW480 cells; assay type: functional, cell-based; procedure, shortened: as §1
HCT-15 [10] = assay: Cell cycle arrest in human HCT15 cells assessed as increase in cyclin E expression at 5 to 20 uM after 12 to 24 hrs by Western blot analysis; assay type: functional, cell-based; procedure, shortened: as §2

For C[C@H]1CC[C@@]2(OC1)O[C@H]1C[C@H]3[C@@H]4CC[C@@H]5C[C@@H](O[C@@H]6O[C@H](CO)[C@H](O)[C@H](O)[C@H]6O[C@@H]6O[C@H](CO)[C@@H](O)[C@H](O)[C@H]6O)CC[C@]5(C)[C@H]4CC[C@]3(C)[C@H]1[C@@H]2C [TIMOSAPONIN AIII], the IC50 [1] was > 50 µM, the Activity (HCT-15 [2]) was 7.2% and the IC50 (HCT-116) was 5.5 µM. For the same molecule, the Activity (HCT-15 [3]) was 47.9%, the Activity (HCT-15 [4]) was 4.2% and the Activity (HCT-15 [5]) was “Active”. For the same molecule, the Activity (HCT-15 [6]) was “Active”, the Activity (HCT-15 [7]) was 18.4% and the Activity (HCT-15 [8]) was “Active”. For the same molecule, the Activity (HCT-15 [9]) was “Active”, the IC50 (SW480) was 13.1 µM and the Activity (HCT-15 [10]) was “Active”.
